Results on one molecule are retold here after ChEMBL document CHEMBL4825662 (J Med Chem, 2021).

Data set [1] in a line: Protein binding in dog plasma assessed as unbound fraction at 5 uM by LC-MS/MS analysis based equilibrium dialysis method. In kind it is ADME, cell-free, Canis lupus familiaris. On the technique in general: Equilibrium dialysis compares concentrations on both sides of a semipermeable membrane.
A short description of data set [2]: Intrinsic clearance in human liver microsomes preincubated followed by NADPH addition and measured up to 45 mins by LC-MS/MS analysis. In kind it is ADME, Microsome. A general note: Liver microsomes are vesicles of endoplasmic reticulum, rich in cytochrome P450 enzymes.
Data set [3] is described as follows: Intrinsic clearance in human hepatocytes at 3 uM assessed per million cells measured up to 60 mins by LC-MS/MS analysis. Conditions: read-out: CLH. The format is ADME, cell-based, Hepatocyte.
Data set [4] in a line: Oral bioavailability in Sprague-Dawley rat at 50 mg/kg administered via gavage measured after 0.02 to 24 hrs by tandem liquid chromatography/mass spectrometry. In kind it is ADME, organism-based. As to conditions: in vivo, time 0.02-24 hrs.
A short description of data set [5]: Antiviral activity against Respiratory syncytial virus B by Plaque reduction assay. The format is functional. In outline: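 RSV A and B laboratory strains and low-passage clinical isolates were used to infect Vero or HepG2 cultures for 48 h with compound at 0.01 nM to 100 μM. Plaques were then detected by immunostaining.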
In general terms: In a plaque reduction assay, fewer plaques than in the control indicate reduced infectivity or spread.

The nature of data set [6]: Cardiotoxicity in dog assessed as effect on QT interval by telemetry. The format is toxicity, Canis lupus familiaris.
The test system of data set [7] is Human orthopneumovirus. Kind of data set: Antiviral activity against Respiratory syncytial virus A Memphis 37b infected in human assessed as reduction in mean AUC of viral load at 200 mg administered twice daily administered for 5 days by RT-qPCR analysis. The format is functional. Also on record: scale not given: the % may be the effect or the level left. Conditions: time 5 day. In outline: (§1)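 Healthy adult volunteers aged 18–45 with low serum pre-existing RSV-specific antibodies were challenged on day zero with about 4 log10 PFU of RSV-A Memphis 37b. Subjects were randomized into 3 equal groups: 200 mg, 350 mg or placebo twice daily for 5 days, begun after infection was confirmed. Viral load in nasal wash was measured by RT-qPCR or by cell-based infectivity assay, and AUC was compared with placebo.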

Data set [8] deals with Human orthopneumovirus. Kind of data set: Antiviral activity against Respiratory syncytial virus A Memphis 37b infected in human assessed as reduction in mean AUC of viral load at 200 mg administered twice daily administered for 5 days by cell-based infectivity assay. As to conditions: time 5 day. In kind it is functional. Also on record: scale not given: the % may be the effect or the level left. In outline:
as §1

In data set [9] the test system is Human orthopneumovirus. Kind of data set: Antiviral activity against Respiratory syncytial virus A Memphis 37b infected in human assessed as reduction in nasal mucus weight at 200 to 350 mg administered twice daily administered for 5 days. The format is functional, organism-based. Conditions: dose 200-350 mg, time 5.0 day. In outline:
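Healthy adult volunteers aged 18–45, with low pre-existing RSV antibody levels, were challenged on day 0 with about 4 log10 PFU RSV-A Memphis 37b. After infection was confirmed, they were randomised to 200 mg, 350 mg or placebo twice daily for 5 days. Post hoc analysis compared mean daily nasal mucus weight with placebo.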

A short description of data set [10]: Volume of distribution at steady state in Beagle dog at 0.3 mg/kg, iv measured after 0.03 to 24 hrs by UHPLC-TOF method. The format is ADME, organism-based, Canis lupus familiaris. Conditions: in vivo, time 0.03-24 hrs, read-out: Vdss. In outline:
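Dogs examined by a veterinary surgeon before each session, fed 2 h post-dose, water ad libitum, dosed as amorphous-solid suspension. Serial blood into heparinized tubes, centrifuged at 4 °C for 10 min at 3000g; plasma snap-frozen at −20 °C. IV sampling 2 min–24 h, oral 15 min–24 h. Plasma analysed by UHPLC-quadrupole-TOF MS.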

Activity calls are given as the source filed them. The calls are words filed in the database; no cut-off is given here.

For the molecule `NCc1ccc2c(c1)nc(CN1C(=O)C3(CC3)c3ccc(F)cc31)n2CCCC(F)(F)F` [SISUNATOVIR], the fraction unbound at 5 µM in [1] came out at 0.27. Also, the “intrinsic clearance (CLint)” value in data set [2] was 44 µL/min. Further, in data set [3], the hepatocyte CLint at 3 µM was 6.58 µL/min/1e6 cells. In addition, the bioavailability in data set [4] is 132%. This molecule showed an IC50 in [5] of 1 nM. The Activity entry is reported as “Toxic” in data set [6], 55.25% in the data set on Human orthopneumovirus [7] and 76.42% in the data set on Human orthopneumovirus [8]. Further, the outcome with Human orthopneumovirus [9] was Active. For the same molecule, the Vd in data set [10] was determined as 17.6 L/kg.

One may read the fraction unbound as free concentration divided by total concentration. By IC50 is commonly meant the point on the concentration scale where inhibition reaches its midpoint.
